According to ChEMBL document CHEMBL2203123, “Synthesis and biological evaluation of some hydrazone derivatives as new anticandidal and anticancer agents” (Eur J Med Chem, 2012):
Converted amounts (≈) assume the structure as drawn.

How the values were obtained:
Salmonella typhimurium [1] = assay: Genotoxicity against Salmonella typhimurium TA98 assessed as fold increase in revertants at 0.156 mg/ml after 90 mins by Ames MPF test in absence of S9 fraction relative to baseline; format: toxicity, organism-based; conditions: salmonella enterica subsp. enterica serovar typhimurium, 1.5 h
Outline: (§1)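 Ames MPF fluctuation test, TA98 and TA100: overnight cultures reincubated 90 min, then exposed 90 min at 37 °C to compounds at 0.156-5 mg/mL (in DMSO) with or without 4.5% v/v S9; indicator medium added, 48 wells per sample scored yellow after 48 h, triplicate. Fold over baseline = mean positive wells / (mean of DMSO control + 1 SD).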

Salmonella typhimurium [2] = assay: Genotoxicity against Salmonella typhimurium TA98 assessed as fold increase in revertants at 2.5 mg/ml after 90 mins by Ames MPF test in absence of S9 fraction relative to baseline; format: toxicity, organism-based; conditions: salmonella enterica subsp. enterica serovar typhimurium, 1.5 h; outline: as §1
Salmonella typhimurium [3] = assay: Genotoxicity against Salmonella typhimurium TA98 assessed as fold increase in revertants at 1.25 mg/ml after 90 mins by Ames MPF test in presence of S9 fraction relative to baseline; format: toxicity, organism-based; conditions: salmonella enterica subsp. enterica serovar typhimurium, s9, 1.5 h; outline: as §1
Salmonella typhimurium [4] = assay: Genotoxicity against Salmonella typhimurium TA98 assessed as fold increase in revertants at 5 mg/ml after 90 mins by Ames MPF test in absence of S9 fraction relative to baseline; format: toxicity, organism-based; conditions: salmonella enterica subsp. enterica serovar typhimurium, 1.5 h; outline: as §1
Salmonella typhimurium [5] = assay: Genotoxicity against Salmonella typhimurium TA98 assessed as fold increase in revertants at 5 mg/ml after 90 mins by Ames MPF test in presence of S9 fraction relative to baseline; format: toxicity, organism-based; conditions: salmonella enterica subsp. enterica serovar typhimurium, s9, 1.5 h; outline: as §1
Salmonella typhimurium [6] = assay: Genotoxicity against Salmonella typhimurium TA98 assessed as fold increase in revertants at 2.5 mg/ml after 90 mins by Ames MPF test in presence of S9 fraction relative to baseline; format: toxicity, organism-based; conditions: salmonella enterica subsp. enterica serovar typhimurium, s9, 1.5 h; outline: as §1
Salmonella typhimurium [7] = assay: Genotoxicity against Salmonella typhimurium TA1535/pSK1002 assessed as growth factor ratio at 1.25 mg/ml by umuC assay in absence of S9 fraction; format: toxicity, organism-based; conditions: salmonella enterica subsp. enterica serovar typhimurium
Outline: (§2)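 umuC Easy CS: TA1535/pSK1002 grown overnight in ampicillin TG medium at 37 °C, then exposed 2 h at 37 °C to compounds at 5, 2.5, 1.25, 0.63 mg/mL with or without S9. Diluted into fresh medium for 2 h growth (OD600), then β-galactosidase with ONPG 30 min at 28 °C, OD420. Positive controls 2-aminoanthracene (+S9), […] (−S9).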

Candida albicans = assay: Antifungal activity against Candida albicans ATCC 90028 after 24 hrs by microdilution susceptibility assay; format: functional; conditions: ATCC 90028, 24 h
Outline: (§3)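 Broth microdilution in Mueller Hinton Broth, compounds from DMSO stocks diluted serially; inocula standardized to 10^6 CFU/mL (McFarland 0.5) from overnight MHB cultures. Plates held 37 °C for 24 h; MIC taken as first well without turbidity, aided by 1% tetrazolium violet added for 3 h at 37 °C. Ketoconazole reference.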

Candida parapsilosis = assay: Antifungal activity against Candida parapsilosis NRRL Y-12696 after 24 hrs by microdilution susceptibility assay; format: functional; conditions: Lodderomyces parapsilosis, NRRL Y-12696, 24 h; outline: as §3
Nakaseomyces glabratus = assay: Antifungal activity against Candida glabrata Anadolu University clinical isolate after 24 hrs by microdilution susceptibility assay; format: functional; outline: as §3
Salmonella typhimurium [8] = assay: Genotoxicity against Salmonella typhimurium TA98 assessed as fold increase in revertants at 0.625 mg/ml after 90 mins by Ames MPF test in presence of S9 fraction relative to baseline; format: toxicity, organism-based; conditions: salmonella enterica subsp. enterica serovar typhimurium, s9, 1.5 h; outline: as §1
Salmonella typhimurium [9] = assay: Genotoxicity against Salmonella typhimurium TA100 assessed as fold increase in revertants at 0.156 mg/ml after 90 mins by Ames MPF test in absence of S9 fraction relative to baseline; format: toxicity, organism-based; conditions: salmonella enterica subsp. enterica serovar typhimurium, 1.5 h; outline: as §1
Salmonella typhimurium [10] = assay: Genotoxicity against Salmonella typhimurium TA100 assessed as fold increase in revertants at 2.5 mg/ml after 90 mins by Ames MPF test in presence of S9 fraction relative to baseline; format: toxicity, organism-based; conditions: salmonella enterica subsp. enterica serovar typhimurium, s9, 1.5 h; outline: as §1
Salmonella typhimurium [11] = assay: Genotoxicity against Salmonella typhimurium TA100 assessed as fold increase in revertants at 0.625 mg/ml after 90 mins by Ames MPF test in presence of S9 fraction relative to baseline; format: toxicity, organism-based; conditions: salmonella enterica subsp. enterica serovar typhimurium, s9, 1.5 h; outline: as §1
Salmonella typhimurium [12] = assay: Genotoxicity against Salmonella typhimurium TA98 assessed as fold increase in revertants at 1.25 mg/ml after 90 mins by Ames MPF test in absence of S9 fraction relative to baseline; format: toxicity, organism-based; conditions: salmonella enterica subsp. enterica serovar typhimurium, 1.5 h; outline: as §1
Salmonella typhimurium [13] = assay: Genotoxicity against Salmonella typhimurium TA100 assessed as fold increase in revertants at 0.3125 mg/ml after 90 mins by Ames MPF test in presence of S9 fraction relative to baseline; format: toxicity, organism-based; conditions: salmonella enterica subsp. enterica serovar typhimurium, s9, 1.5 h; outline: as §1
Salmonella typhimurium [14] = assay: Genotoxicity against Salmonella typhimurium TA98 assessed as fold increase in revertants at 0.3125 mg/ml after 90 mins by Ames MPF test in absence of S9 fraction relative to baseline; format: toxicity, organism-based; conditions: salmonella enterica subsp. enterica serovar typhimurium, 1.5 h; outline: as §1
Salmonella typhimurium [15] = assay: Genotoxicity against Salmonella typhimurium TA98 assessed as fold increase in revertants at 0.3125 mg/ml after 90 mins by Ames MPF test in presence of S9 fraction relative to baseline; format: toxicity, organism-based; conditions: salmonella enterica subsp. enterica serovar typhimurium, s9, 1.5 h; outline: as §1
Salmonella typhimurium [16] = assay: Genotoxicity against Salmonella typhimurium TA1535/pSK1002 assessed as growth factor ratio at 0.63 mg/ml by umuC assay in presence of S9 fraction; format: toxicity, organism-based; conditions: salmonella enterica subsp. enterica serovar typhimurium; outline: as §2
Salmonella typhimurium [17] = assay: Genotoxicity against Salmonella typhimurium TA1535/pSK1002 assessed as growth factor ratio at 2.5 mg/ml by umuC assay in absence of S9 fraction; format: toxicity, organism-based; conditions: salmonella enterica subsp. enterica serovar typhimurium; outline: as §2
[18] = Genotoxicity against Salmonella typhimurium TA1535/pSK1002 assessed as induction ratio at 2.5 mg/ml by umuC assay in absence of S9 fraction; format: toxicity, organism-based; conditions: salmonella enterica subsp. enterica serovar typhimurium, Salmonella typhimurium TA1535/pSK1002 without S9 fraction; outline: as §2
Salmonella typhimurium [19] = assay: Genotoxicity against Salmonella typhimurium TA100 assessed as fold increase in revertants at 5 mg/ml after 90 mins by Ames MPF test in presence of S9 fraction relative to baseline; format: toxicity, organism-based; conditions: salmonella enterica subsp. enterica serovar typhimurium, s9, 1.5 h; outline: as §1
Salmonella typhimurium [20] = assay: Genotoxicity against Salmonella typhimurium TA1535/pSK1002 assessed as growth factor ratio at 5 mg/ml by umuC assay in absence of S9 fraction; format: toxicity, organism-based; conditions: salmonella enterica subsp. enterica serovar typhimurium; outline: as §2
Salmonella typhimurium [21] = assay: Genotoxicity against Salmonella typhimurium TA100 assessed as fold increase in revertants at 0.156 mg/ml after 90 mins by Ames MPF test in presence of S9 fraction relative to baseline; format: toxicity, organism-based; conditions: salmonella enterica subsp. enterica serovar typhimurium, s9, 1.5 h; outline: as §1
A549 = assay: Cytotoxicity against human A549 cells after 24 hrs by XTT assay; format: functional, cell-based; conditions: A549, 24 h
Outline: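 A549 cells in RPMI 1640 with 10% fetal calf serum, penicillin/streptomycin, 37 °C, 5% CO2; 20,000 cells/well seeded, after 24 h exposed to compounds at 0.00316 µM-10 mM for 24 h. XTT mitochondrial activity read at 480 nm (reference 680 nm) after 3 h; % inhibition per concentration, IC50 by non-linear regression.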

Pichia kudriavzevii = assay: Antifungal activity against Candida krusei NRRL Y-7179 after 24 hrs by microdilution susceptibility assay; format: functional; conditions: NRRL Y-7179, 24 h; outline: as §3
Salmonella typhimurium [22] = assay: Genotoxicity against Salmonella typhimurium TA1535/pSK1002 assessed as growth factor ratio at 1.25 mg/ml by umuC assay in presence of S9 fraction; format: toxicity, organism-based; conditions: salmonella enterica subsp. enterica serovar typhimurium; outline: as §2
Salmonella typhimurium [23] = assay: Genotoxicity against Salmonella typhimurium TA98 assessed as fold increase in revertants at 0.625 mg/ml after 90 mins by Ames MPF test in absence of S9 fraction relative to baseline; format: toxicity, organism-based; conditions: salmonella enterica subsp. enterica serovar typhimurium, 1.5 h; outline: as §1

Row | Compound | fold change (FC) (Salmonella typhimurium [1]) | fold change (FC) (Salmonella typhimurium [2]) | fold change (FC) (Salmonella typhimurium [3]) | fold change (FC) (Salmonella typhimurium [4]) | fold change (FC) (Salmonella typhimurium [5]) | fold change (FC) (Salmonella typhimurium [6]) | Ratio (Salmonella typhimurium [7]) | MIC (Candida albicans) | MIC (Candida parapsilosis) | MIC (Nakaseomyces glabratus) | fold change (FC) (Salmonella typhimurium [8]) | fold change (FC) (Salmonella typhimurium [9]) | fold change (FC) (Salmonella typhimurium [10]) | fold change (FC) (Salmonella typhimurium [11]) | fold change (FC) (Salmonella typhimurium [12]) | fold change (FC) (Salmonella typhimurium [13]) | fold change (FC) (Salmonella typhimurium [14]) | fold change (FC) (Salmonella typhimurium [15]) | Ratio (Salmonella typhimurium [16]) | Ratio (Salmonella typhimurium [17]) | also measured
1 | Cn1nnnc1SCC(=O)N/N=C/c1ccc(O)cc1 | 0.52 | 0.13 | 0.63 | 0.26 | 0.63 | 0.53 | 1.098 | 1000 µg/mL (≈ 3420 µM) | 1000 µg/mL (≈ 3420 µM) | 500 µg/mL (≈ 1710 µM) | 0.32 | 0.66 | 0.63 | 0.7 | 0.13 | 0.63 | 0.13 | 0.53 | 1.13 | 1.397 | fold induction at 2.5 mg/ml [18]: 0.979; fold change (FC) (Salmonella typhimurium [19]): 0.82; Ratio (Salmonella typhimurium [20]): 2.049; fold change (FC) (Salmonella typhimurium [21]): 0.63; IC50 (A549): > 10 mM; MIC (Pichia kudriavzevii): 500 µg/mL (≈ 1710 µM); Ratio (Salmonella typhimurium [22]): 1.277; fold change (FC) (Salmonella typhimurium [23]): 0.13
2 | COc1ccc(/C=N/NC(=O)CSc2nnnn2C)cc1 | 0.16 | 0.33 | 0.53 | 0.33 | 0.84 | 0.53 | 1.137 | 500 µg/mL (≈ 1630 µM) | 250 µg/mL (≈ 816 µM) | 125 µg/mL (≈ 408 µM) | 0.32 | 0.7 | 0.62 | 0.89 | 0.33 | 0.77 | 0.16 | 0.84 | 1.117 | 1.166 | fold induction at 2.5 mg/ml [18]: 1.04; fold change (FC) (Salmonella typhimurium [19]): 0.5; Ratio (Salmonella typhimurium [20]): 1.99; fold change (FC) (Salmonella typhimurium [21]): 0.46; IC50 (A549): > 10 mM; MIC (Pichia kudriavzevii): 125 µg/mL (≈ 408 µM); Ratio (Salmonella typhimurium [22]): 1.294; fold change (FC) (Salmonella typhimurium [23]): 0.65
3 | Cn1nnnc1SCC(=O)N/N=C/c1ccccc1[N+](=O)[O-] | 1.63 | 1.96 | 2 | 1.14 | 1.11 | 2.22 | 1.022 | 62.5 µg/mL (≈ 195 µM) | 500 µg/mL (≈ 1560 µM) | 250 µg/mL (≈ 778 µM) | 1.78 | 1.67 | 2.2 | 1.28 | 2.78 | 1.08 | 1.63 | 1.22 | 0.969 | 1.03 | fold induction at 2.5 mg/ml [18]: 1.63; fold change (FC) (Salmonella typhimurium [19]): 1.7; Ratio (Salmonella typhimurium [20]): 1.281; fold change (FC) (Salmonella typhimurium [21]): 1.35; IC50 (A549): 1.6 mM; MIC (Pichia kudriavzevii): 125 µg/mL (≈ 389 µM); Ratio (Salmonella typhimurium [22]): 0.879; fold change (FC) (Salmonella typhimurium [23]): 1.47
4 | Cn1nnnc1SCC(=O)N/N=C/c1ccccc1F | 0.64 | 0.95 | 1.28 | 1.59 | 1.14 | 1.57 | 1.084 | 500 µg/mL (≈ 1700 µM) | 1000 µg/mL (≈ 3400 µM) | 250 µg/mL (≈ 849 µM) | 1 | 0.23 | 0.95 | 0.66 | 0.32 | 0.51 | 1.59 | 0.71 | 0.935 | 1.559 | fold induction at 2.5 mg/ml [18]: 0.779; fold change (FC) (Salmonella typhimurium [19]): 0.58; Ratio (Salmonella typhimurium [20]): 3.877; fold change (FC) (Salmonella typhimurium [21]): 0.66; IC50 (A549): 9 mM; MIC (Pichia kudriavzevii): 500 µg/mL (≈ 1700 µM); Ratio (Salmonella typhimurium [22]): 1.163; fold change (FC) (Salmonella typhimurium [23]): 0.64
